Data set [1] relates to healthy male subjects. To be noted: in vivo.
For data set [2] the following is noted: in vivo.
The subject of data set [3] is healthy male subjects. To be noted: in vivo. This is another data set of the same source.
In data set [4] the test system is healthy male subjects. As to conditions: in vivo. The source holds these as a separate data set.
Data set [5] concerns healthy male subjects. To be noted: in vivo. This is another data set of the same source.
The subject of data set [6] is healthy male subjects. As to conditions: in vivo. This is another data set of the same source.
For data set [7] the following is noted: dog, in vivo; cited from earlier work.
In data set [8] the test system is ENaC in primary type II alveolar epithelial cells. As to conditions: rat AEC type II cells, cited from earlier work.
The nature of data set [9]: Properties of the reconstituted AP301 solution. Format: physicochemical. As to conditions: AP301 25 mg/mL, lyophilized powder reconstituted in water for injection.
Data set [10] relates to dog. As to conditions: in vivo.
Data set [11] concerns healthy male subjects. As to conditions: in vivo. The source holds these as a separate data set.
For data set [12] the following is noted: rat, in vivo; cited from earlier work.
Data set [13] has as its system acute lung injury (ALI) in anaesthetized domestic pigs. To be noted: pigs with ALI, single nebulization of 1.0 mg/kg, observation 5 hours; cited from earlier work.
In data set [14] the test system is ENaC. To be noted: cell-based studies; no reference given; cited from earlier work.
A short description of data set [15]: Aerosol characterization. It counts as physicochemical. The method, boiled down: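 Test compound supplied as lyophilized powder, reconstituted in water for injection to 25 mg/mL. The solution was aerosolized with an Aeroneb Solo vibrating-mesh nebulizer driven by an Aeroneb Pro-X controller. Particle distribution was measured by Next Generation Impactor at 15 L/min and by laser diffraction. Read-outs were fine particle fraction and average droplet size.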

For data set [16], the system named is ENaC in primary type II alveolar epithelial cells. As to conditions: pig AEC type II cells, cited from earlier work.
Data set [17] has as its system animal models. To be noted: various animal models; cited from earlier work.
For data set [18] the following is noted: human, in vivo, inhaled or intranasal.
For data set [19] the following is noted: mouse, in vivo; cited from earlier work.
Data set [20] concerns ENaC in primary type II alveolar epithelial cells. As to conditions: dog AEC type II cells, cited from earlier work.
Where [21] appears, read: whole cell patch clamp, in the presence of AP301.
Where [22] appears, read: 25 mg/mL solution, Aeroneb Solo nebulizer, laser diffraction, Apeptico Research Report, data on file.

Where two headings read alike, the source gives them in different places. Bounds are passed on as bounds.

As a reminder, the Tmax is the time at which the peak concentration occurs. Usually AUC(0-t) stands for exposure summed from dosing to a finite time, without extrapolation to infinity. A word on the Cmax: it is the peak of the concentration-time curve. As to `C[C@@H]1NC(=O)CNC(=O)[C@H](CCC(=O)O)NC(=O)[C@@H]2CCCN2C(=O)[C@H]([C@@H](C)O)NC(=O)[C@H](CCC(=O)O)NC(=O)[C@H](CCCNC(=N)N)NC(=O)[C@H](CCC(N)=O)NC(=O)CNC(=O)[C@@H](N)CSSC[C@@H](C(=O)O)NC(=O)[C@H](Cc2ccc(O)cc2)NC(=O)[C@H](Cc2c[nH]c3ccccc23)NC(=O)[C@@H]2CCCN2C(=O)[C@H](CCCCN)NC(=O)[C@H](C)NC(=O)[C@H](CCC(=O)O)NC1=O` [AP301], the “changes in safety laboratory variables” value in data set [1] was “No clinically meaningful or remarkable dose-or time-dependent changes”. For the same compound, in [2], the “maximum exposure values (Cmax) at mean dose-cohort level” value is “exceeding 2.0 ng/mL”, the “mean Cmax values in the highest dose groups” value is recorded as less than 2.5 ng/mL and the “median tmax values across dose groups” value fell in the range of 0 to 0.083 h. Also, in data set [3], the “effects on vital signs (SBP, DBP, HR)” value is on record as “no clinically meaningful dose-or time-dependent effects”. In addition, in data set [4], the “number of AEs considered related to AP301 inhalation” value stood at 7 and the “overall frequency of AEs in subjects randomized to AP301” value worked out at 25%. Besides, in data set [5], the “FEV1 declines of ≥20% from baseline” value was “no FEV1 declines of ≥20% from baseline were noted in any subject”; the “effects on airway caliber or vital capacity (FVC, FEV1)” value is listed as “absence of relevant dose-dependent effects”; the “subjects with post-dose FEV1 decline of ≥15% from baseline” value was “only a single subject”. In data set [6], the QTc value is recorded as no more than 450 milliseconds and the “changes in ECG outcome variables” value is reported as “no clinically meaningful or remarkable dose-or time-dependent changes”. The “absorption from the pulmonary compartment into the systemic circulation” value (“absorption” below) in data set [7] is reported as “hardly absorbed”. For the same compound, the “increase of amiloride-sensitive Na+ currents (via ENaC) versus baseline” value (“increase … (via ENaC) versus baseline” below) in data set [8] (setting [21]) was “about 9 fold”. Also, in data set [9], the “osmolarity of the solution” value came out at 23 mosmol/L, the “pH of the solution” value is 4.40 and the “viscosity of the solution” value was 1.07 mPa s. For the same compound, the “maximum recommended starting dose (MRSD)” value in data set [10] worked out at 0.1 mg/kg BW. Also, the “content of eNO versus baseline and pooled placebo” value in data set [11] is reported as “did not change”. In addition, the “absorption” value in data set [12] is “hardly absorbed”. In addition, in data set [13], the “oxygenation (PaO2/FiO2)” value is given as “significant improvement” and the “pulmonary shunt fraction (Qs/Qt)” value was “reduction”. In addition, in [14], the “concentration range in which ENaC activation was dose-dependent” value is 5 to 100 nM. In data set [15] (setting [22]), the average droplet size is listed as 3.3 μm and the “mean fine particle fraction (FPF)” value is reported as “about 60%”. The “FPF as determined by NGI” value in data set [15] (Next Generation Impactor at 15 L/min) is 60%. In [16] (setting [21]), the “increase … (via ENaC) versus baseline” value is listed as roughly 16 fold. The “effective pharmacological dose range” value in [17] was 0.5–1.0 mg/kg BW. In data set [18], the Tmax was roughly 5 min. For the same compound, in [18] (12 mg), the area under the curve AUC(0-t) was 0.0333 ng·h/mL, the concentration peaked (Cmax) at 0.4 ± 0.6 ng/mL and the Tmax is 5 min. In [18] (30 mg), this compound had an AUC(0-t) of 0.0183 ng·h/mL and a Cmax of 0.3 ± 0.6 ng/mL. Also, in [18] (60 mg), the exposure AUC(0-t) was 0.93 ng·h/mL, the maximum concentration (Cmax) worked out at 2.2 ± 1.4 ng/mL and the time of peak concentration (Tmax) was 5 min. In data set [18] (90 mg), this compound had an area under the curve AUC(0-t) of 0.758 ng·h/mL and a Cmax of 2.4 ± 2.1 ng/mL. In data set [18] (120 mg), the AUC(0-t) was 0.877 ng·h/mL, the peak level (Cmax) was 2.2 ± 1.8 ng/mL and the Tmax was 2.5 min. The “absorption” value in data set [19] is “hardly absorbed”. Besides, the “increase … (via ENaC) versus baseline” value in data set [20] (setting [21]) was roughly 13 fold.
For the compound `N=C(N)NC(=O)c1nc(Cl)c(N)nc1N` [amiloride, reference compound], the “effect on the AP301-induced increase of Na+ current” value in data set [8], in [16] and in data set [20] was “could be inhibited” in each case.

These data come from article PMC4160070 (Journal of clinical pharmacology, 2014).
